From article PMC8813707 (Clinical Pharmacokinetics, 2021)
Like-named read-outs stand apart in the source and are kept apart here.

How the values were obtained:
[1] = tested on: collagen type X marker (CXM); assay: Serum collagen type X marker; assay type: in vivo, human
In short: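 Serum CXM measured by electrochemiluminescence sandwich assay. Streptavidin plates were blocked, then coated with biotinylated anti-collagen X NC1 SOMAmer capture. Standard was recombinant human collagen X NC1; sera diluted 1:100. Detection used ruthenium-labelled mouse mAb. Values read from a 4PL curve (1/Y² weighting); LOD 914 pg/mL neat serum. Individual mean CXM (day 10–183, phase II) fitted by sigmoid Emax versus individual mean Cmax or AUC0-t.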

[2] = tested on: patients with achondroplasia; settings: phase II, children with achondroplasia, daily dose of 15 µg/kg, up to 42 months; cited from earlier work
[3] = tested on: patients with achondroplasia; assay: Change from baseline in annualized growth velocity; assay type: in vivo, human
In short: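 Phase II: once-daily subcutaneous dosing at 2.5–30 µg/kg. Change in AGV from baseline to day 183 fitted by sigmoid Emax (E0, Emax, EC50, Hill h) against individual mean Cmax or AUC0-t, each averaged per patient over all PK visit days. Phase III (15 µg/kg) exposure–AGV also analysed. Estimates given with 95% CIs.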

[4] = tested on: total anti-vosoritide antibody (TAb); assay: Total anti-vosoritide antibodies; assay type: in vivo, human; settings: phase III; p > 0.8 for difference in estimated mean Cmax and AUC0-∞ by TAb status, t-test
[5] = tested on: patients with achondroplasia; assay type: in vivo, human; settings: phase II, initial 6 months, visit-matched; the single patient with high exposure
NPR-B = assay: Vosoritide-neutralizing antibodies; assay type: cell-based, human; settings: phase III, all time points tested
In short: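 Run only on confirmed TAb-positive sera. Frozen NIH/3T3 cells cultured overnight (DMEM high glucose + 10% FBS, 37°C, 5% CO2). Cells stimulated with 5 ng/mL drug in diluted serum; cellular cGMP read by ELISA, where signal is inverse to cGMP. Screening cut point: upper 95th percentile of pretreatment sera. Positives confirmed by immunodepletion on drug-conjugated magnetic beads. LOD 227 ng/mL.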

[6] = Vosoritide plasma pharmacokinetics, phase II study; assay type: in vivo, human
In short: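 Phase II, daily s.c. doses 2.5–30 µg/kg. Plasma measured by validated ELISA: murine monoclonal anti-drug IgG capture, rabbit polyclonal anti-CNP IgG detection. Full sampling on days 1, 10, 29, 85 and 183, predose and 5–180 min postdose. Non-compartmental analysis used linear-up/log-down trapezoids. Below-LLOQ values before Tmax set to zero; those after Tmax censored.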

[7] = biological target: urine cGMP (activity through the target receptor NPR-B); assay: Urine cGMP normalized to creatinine; assay type: in vivo, human
In short: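 Urine collected predose and 1, 2 and 4 h postdose. Phase II: initial 6 months plus months 12, 18 and 24. Phase III: days 1–3 and weeks 6, 26 and 52. cGMP measured (LLOQ 138 pmol/mL neat urine) and normalised to creatinine. Maximum postdose increase is taken over the same-visit predose value; negative if predose is maximal. Fitted against visit-matched Cmax/AUC (non-estimable set to zero): sigmoid Emax (phase II) or Emax with h=1 (phase III).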

[8] = Vosoritide plasma pharmacokinetics, phase III study; assay type: in vivo, human
In short: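 Phase III, 15 µg/kg s.c. once daily. Full plasma sampling at day 1, week 26 and week 52: predose and 5, 15, 30, 45, 60, 90 and 120 min. Sparse sampling at weeks 13 and 39. Parameters from non-compartmental analysis with linear-up/log-down trapezoids. Effects of sex, body weight, age, race and anti-drug antibodies on exposure were evaluated.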

[9] = endogenous CNP in humans; cited from earlier work
[10] = phase II, the single patient with high individual mean exposure

With `CC[C@H](C)[C@@H]1NC(=O)[C@H](CCCNC(=N)N)NC(=O)[C@H](CC(=O)O)NC(=O)[C@H](CC(C)C)NC(=O)[C@H](CCCCN)NC(=O)[C@H](CC(C)C)NC(=O)CNC(=O)[C@H](Cc2ccccc2)NC(=O)[C@@H](NC(=O)CNC(=O)[C@H](CCCCN)NC(=O)[C@H](CO)NC(=O)[C@H](CC(C)C)NC(=O)CNC(=O)[C@H](CCCCN)NC(=O)[C@H](CCCCN)NC(=O)[C@H](CC(N)=O)NC(=O)[C@H](C)NC(=O)CNC(=O)[C@H](CCCCN)NC(=O)[C@H](Cc2ccc(O)cc2)NC(=O)[C@H](CCCCN)NC(=O)[C@H](CCCNC(=N)N)NC(=O)[C@H](C)NC(=O)[C@H](CC(N)=O)NC(=O)[C@@H]2CCCN2C(=O)[C@H](Cc2c[nH]cn2)NC(=O)[C@H](CCC(=O)O)NC(=O)[C@H](CCC(N)=O)NC(=O)CNC(=O)[C@@H]2CCCN2)CSSC[C@@H](C(=O)O)NC(=O)CNC(=O)[C@H](CC(C)C)NC(=O)CNC(=O)[C@H](CO)NC(=O)[C@H](CCSC)NC(=O)[C@H](CO)NC(=O)CNC1=O` [vosoritide] the “correlation between plasma exposure and mean CXM concentration” value ([1]; phase II, 24 months of daily dosing, 15 and 30 µg/kg, linear regression, p = 0.98 for Cmax, p = 0.99 for AUC0-60min) was “no significant correlation”, the “mean CXM from day 10 to day 183 of one patient” value [1, 10] was 12,200 pg/mL and the “relationship between exposure and mean CXM concentrations” value ([1]; phase III, 15 µg/kg, week 13 to week 52, linear regression, p = 0.74 for Cmax, p = 0.58 for AUC0-60min) was “lack of relationship”. For the same molecule, the “EC50 (AUC0-t producing half maximal effect on CXM)” value ([1]; sigmoid Emax model vs individual mean AUC0-t, day 10 to day 183, phase II, MPE) was 51700 pg·min/mL, the “sustained mean increase in annualized growth velocity (AGV) above baseline” value [2] was 1.55 cm/year and the “correlation between plasma exposure and change in AGV” value ([3]; phase II, 24 months of daily dosing, 15 and 30 µg/kg, linear regression, p = 0.34 for Cmax, p = 0.50 for AUC0-60min) was “no significant correlation”. The “change in annualized growth velocity from baseline to day 183 of one patient” value [3, 10] was 3.56 cm/year, the “relationship between exposure and changes in AGV” value ([3]; phase III, 15 µg/kg, baseline to week 52, linear regression, p = 0.52 for Cmax, p = 0.54 for AUC0-60min) was “lack of relationship” and the “EC50 (AUC0-t producing half maximal effect), change in AGV” value ([3]; sigmoid Emax model vs individual mean AUC0-t, baseline to day 183, phase II, MPE) was 20,500 pg-min/mL. The “impact of serum TAb on plasma exposure of vosoritide (Cmax and AUC0-∞)” value [4] was “no apparent impact”, the “maximum decrease in DBP of one patient” value [5] was −2 mmHg and the “maximum decrease in SBP of one patient” value [5] was −7 mmHg. The “maximum increase in HR of one patient” value [5] was 39 bpm, the “NAb status of TAb-positive patients” value (NPR-B) was “negative” and the “increase in vosoritide exposure with dose” value ([6]; doses from 2.5 to 30 μg/kg) was “greater than proportional”. For the same molecule, the Cmax ([6]; human, plasma, sc, 2.5 ug/kg) was 0.549 ng/mL, the Tmax ([6]; human, plasma, sc, 2.5 ug/kg) was 5 min and the Cmax ([6]; human, plasma, sc, 7.5 ug/kg) was 1.36 ng/mL. It also gave a Tmax ([6]; human, plasma, sc, 7.5 ug/kg) of 13.7 min, a CL/F ([6]; human, plasma, sc, 15 ug/kg) of 83.7 mL/min/kg and a Cmax ([6]; human, plasma, sc, 15 ug/kg) of 4.75 ng/mL. The Tmax ([6]; human, plasma, sc, 15 ug/kg) was 15.8 min, the Vd/F ([6]; human, plasma, sc, 15 ug/kg) was 2.56 L/kg and the half-life ([6]; human, plasma, sc, 15 ug/kg) was 24.4 min. The Cmax ([6]; human, plasma, sc, 30 ug/kg) was 16.8 ng/mL, the “Cmax at one visit of one patient” value ([6]; phase II, single patient with high exposure, left out of the figure) was 839 ng/mL and the “EC50 (AUC0-60min producing half maximal effect on cGMP/Cr)” value ([7]; Emax model (h = 1) vs visit-matched AUC0-60min, phase III, 15 µg/kg, MPE) was 479000 pg·min/mL. The “Emax, maximum postdose increase in urine cGMP/Cr” value ([7]; Emax model (h = 1) vs visit-matched Cmax, phase III, 15 µg/kg, MPE (95% CI)) was 18,160 (13,800–22,600) pmol/mg Cr, the “maximum change from pre-dose cGMP/Cr of one patient” value ([7]; phase II, initial 6 months, visit-matched, the single patient with high exposure) was 8190 pmol/mg Cr and the “EC50 (AUC0-t producing half maximal effect on cGMP/Cr)” value ([7]; sigmoid Emax model vs visit-matched AUC0-t, initial 6 months of phase II, MPE) was 222000 pg·min/mL. For the same molecule, the “impact of sex on plasma Cmax or AUC0-60min” value [8] was “no apparent impact”, the “accumulation with once-daily dosing” value ([8]; 15 µg/kg s.c. once daily, 52 weeks) was “No evidence of accumulation” and the Vz/F ([8]; 15 µg/kg s.c. once daily, Week 52, plasma ECLA, NCA, mean) was 2.91 L/kg. The “relationship of plasma AUC0-60min with body weight and age” value ([8]; linear regression, p < 0.001) was “positively correlated”.

For C-type natriuretic peptide [CNP], the half-life [9] is listed as 2.6 min.
